# Source: article PMC11105966 (Journal of medicinal chemistry, 2024)
# Where “and” joins values, the source holds several entries; their conditions need not be identical. Equal entries are not always repeated. Where two headings read alike, the source gives them in different places.
# Key:
# [1] = tested on: mouse primary hepatocytes; test: MTT cytotoxicity assay, mouse primary hepatocytes; format: cell-based; conditions: for IC50: Mus musculus, Hepatocyte; for toxicity in mouse primary hepatocytes: up to 1000 nM
# In short: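 Primary hepatocytes were isolated by collagenase perfusion from an adult female CD-1 mouse. They were maintained in M199 medium with 10% FBS at 37°C, 5% CO2.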
# [2] = tested on: seven human cancer cell lines known to overexpress SRC-3; test: MTT cytotoxicity, panel of seven human cancer cell lines; format: cell-based; conditions: read-out: IC50 values across the cancer cell lines
# In short: (§1)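 Cells seeded at 4000–7000 per well in 10% FBS medium. Lines were grown at 37°C, 5% CO2: MCF-7, LM3–3, BT-20 and BT-474 in DMEM/10% FBS; MDA-MB-468 in RPMI 1640/5% FBS; SUM159PT in Ham's F-12/5% FBS with insulin and hydrocortisone. At 70–80% confluence, test compound was added at 0.2–1000 nM for 72 h, then MTT. Viability relative to untreated cells; IC50 from Hill-slope fit.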
# [3] = Stability in human plasma; format: in vitro ADME; conditions: Fig S2
# [4] = Full pharmacokinetic profile, IV and oral, CD-1 mice; format: in vivo; conditions: male, CD-1, mouse, plasma; for Cmax: po, 10 mg/kg
# In short: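 Male mice, 6 weeks, n=3 per route. Test compound in 20% DMSO, 16% PEG, 4% dextrose in PBS: IV 1 mg/kg (0.5 mg/mL) or oral gavage 10 mg/kg (1 mg/mL). 10 μL blood taken from 2 or 15 min to 48 h. Plasma measured by LC-MS/MS against 0.5–1000 ng/mL calibration standards with four QC levels. Non-compartmental extravascular PK fit.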
# [5] = Water solubility; format: physicochemical
# [6] = Percentage of free drug; format: in vitro ADME
# [7] = target: hERG (Homo sapiens, UniProt Q12809); format: cell-based
# [8] = Maximum tolerated dose / tolerability in mice; format: in vivo
# [9] = tested on: LNCaP cells; test: LNCaP xenograft mouse model; format: in vivo, SCID mice
# In short: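 1×10^7 LNCaP cells were implanted subcutaneously on both sides of the back of male SCID mice. Daily 10 mg/kg i.p. dosing or vehicle started 4 weeks after inoculation and ran for 4 weeks. Tumor size (length × width × width/2) measured weekly. Survival endpoint was tumor diameter of 3.0 cm. Ki67, cleaved caspase 3 and CD31 IHC on tumor sections at the end of treatment.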
# [10] = tested on: AR-PDX tumor cells 118b; test: Intra-femoral bone metastasis mouse model of prostate cancer; format: in vivo, SCID mice; conditions: 10 mg/kg/day i.p., four weeks; for reduction in femur volume compared to vehicle: CT imaging
# In short: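 1 × 10^5 AR-PDX 118b cells were injected […] into male SCID mice aged 8–9 weeks. Two weeks later, n=9 per group received vehicle or 10 mg/kg/day i.p. for 4 weeks; x-ray imaging every two weeks. Femurs were collected at the end. CT 3D reconstruction was done on 5 femurs per group, plus histology; tumor/femur area ratio. Left femur as negative control.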
# [11] = target: DNA-bound ER/SRC-3/P300 complex (Homo sapiens, UniProt Q9Y6Q9); test: Biotinylated ERE pull-down assay; format: biochemical
# In short: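 Baculovirus-expressed, affinity-purified His-SRC-3-flag was incubated with test compound or vehicle for 30 min on ice, 0.1 μg protein. Then 0.1 μg recombinant ERα and His-p300 and an ERE-containing DNA oligo were added with 1 μM 17-β estradiol for 1 h on ice. The ER complex was pulled down and bound SRC-3 and p300 quantified by western blot.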
# [12] = tested on: PANC-1-shSRC-3.1 cells; test: MTT viability, SRC-3 knock-down cells shSRC-3.1; format: cell-based, human; conditions: PANC-1 shSRC-3.1 and shSRC-3.2 vs control/parental cells
# In short: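 SRC-3 was stably knocked down in PANC-1 cells with lentiviral shRNAs (shSRC-3.1, shSRC-3.2; shCtrl control), and SRC-3 levels were checked by western blot. Cells were treated with varying doses of test compound for 72 h and viability read by MTT. The IC50 of knock-down cells was compared with that of control cells to give the fold change.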
# [13] = tested on: MDA-MB-468 cells; test: Wash-out experiment in MDA-MB-468 cell line; format: cell-based, human; conditions: drug washed out with PBS, total incubation 72 h, MTT
# In short: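 MDA-MB-468 cells were grown in RPMI 1640 with 5% FBS. They were exposed to test compound for varying durations, washed with PBS, and kept in culture to a total of 72 h. Viability was read by MTT, and EC50 and EC90 were derived for each exposure time.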
# [14] = tested on: 78 targets, including GPCRs, ion channel, receptors, kinase, enzymes and transporters; test: SafetyScreen panel against 78 targets; conditions: at 10 μM
# In short: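 Commercial off-target safety panel covering GPCR (calcium flux agonist/antagonist, cAMP), ion channel (hERG blocker) and non-kinase enzyme assays. Test compound was screened at 10 μM, with RC50 values determined for interacting targets.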
# [15] = tested on: prostate cancer PDX organoids; test: Inhibition assay in prostate cancer PDX organoids; format: cell-based, human; conditions: 2 weeks treatment
# In short: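 Tumors grown in SCID mice were digested with collagenase I and III to single cells. 20000 cells were embedded in collagen gel, set 20 min at 37°C, then cultured overnight at 37°C, 5% CO2. Test compound or vehicle given for 14 days, at least 5 wells per dose. Organoids imaged and counted on day 14; Student t test.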
# [16] = tested on: Panc-1-Luc cells; test: Orthotopic Panc-1 PDAC mouse model; format: in vivo, SCID mice; conditions: 10 mg/kg i.p. once per day, 8 weeks, orthotopic PDAC mice
# In short: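 0.5×10^6 Panc-1-Luc cells were implanted orthotopically in the pancreas of male SCID mice aged 8 weeks. Mice were randomized by luciferase imaging (n=5 per group). From day 8, test compound 10 mg/kg i.p. or vehicle was given daily. Luciferase imaging and body weight were recorded weekly; tumors harvested at day 63.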
# [17] = tested on: MCF7 cells; test: MTT cytotoxicity assay, MCF7 cells; format: cell-based, human
# In short: as §1
# [18] = mice; cited from earlier work
# [19] = cytotoxicity to MCF7 cells, MTT assay, 72 h, mean of triplicate
# Sequence of hERG (Q12809 whole entry): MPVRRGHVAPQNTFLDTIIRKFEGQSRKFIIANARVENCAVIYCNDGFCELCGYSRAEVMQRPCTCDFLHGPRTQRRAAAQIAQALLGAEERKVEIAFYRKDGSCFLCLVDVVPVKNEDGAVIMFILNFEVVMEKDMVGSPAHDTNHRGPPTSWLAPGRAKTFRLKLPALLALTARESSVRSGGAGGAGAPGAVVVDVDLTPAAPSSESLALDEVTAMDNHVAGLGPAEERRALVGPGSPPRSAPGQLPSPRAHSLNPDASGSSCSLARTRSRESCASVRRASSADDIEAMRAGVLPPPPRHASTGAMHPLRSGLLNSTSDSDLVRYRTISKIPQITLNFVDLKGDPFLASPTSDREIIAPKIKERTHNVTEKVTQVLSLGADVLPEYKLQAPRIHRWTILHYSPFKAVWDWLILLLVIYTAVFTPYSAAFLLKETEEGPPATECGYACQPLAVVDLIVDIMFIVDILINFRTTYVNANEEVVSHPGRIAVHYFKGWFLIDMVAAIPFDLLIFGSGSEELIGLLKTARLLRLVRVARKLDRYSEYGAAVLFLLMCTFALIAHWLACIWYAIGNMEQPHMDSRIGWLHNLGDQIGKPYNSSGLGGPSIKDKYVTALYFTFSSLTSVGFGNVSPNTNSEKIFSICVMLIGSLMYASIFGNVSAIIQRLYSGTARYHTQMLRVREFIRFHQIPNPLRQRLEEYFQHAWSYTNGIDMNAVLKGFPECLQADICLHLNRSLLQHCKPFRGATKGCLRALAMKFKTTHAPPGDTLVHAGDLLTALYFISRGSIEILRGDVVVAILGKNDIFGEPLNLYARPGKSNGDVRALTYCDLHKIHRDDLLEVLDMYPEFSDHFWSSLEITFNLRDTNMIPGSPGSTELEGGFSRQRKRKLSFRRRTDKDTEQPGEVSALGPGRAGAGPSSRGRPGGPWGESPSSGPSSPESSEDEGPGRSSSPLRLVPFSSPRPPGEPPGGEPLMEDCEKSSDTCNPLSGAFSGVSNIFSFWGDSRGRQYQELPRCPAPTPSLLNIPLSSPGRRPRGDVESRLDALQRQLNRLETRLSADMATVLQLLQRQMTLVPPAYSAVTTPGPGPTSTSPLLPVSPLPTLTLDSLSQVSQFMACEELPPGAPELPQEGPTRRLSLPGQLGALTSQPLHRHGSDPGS
# Sequence of DNA-bound ER/SRC-3/P300 complex (Q9Y6Q9 whole entry, one chain of several): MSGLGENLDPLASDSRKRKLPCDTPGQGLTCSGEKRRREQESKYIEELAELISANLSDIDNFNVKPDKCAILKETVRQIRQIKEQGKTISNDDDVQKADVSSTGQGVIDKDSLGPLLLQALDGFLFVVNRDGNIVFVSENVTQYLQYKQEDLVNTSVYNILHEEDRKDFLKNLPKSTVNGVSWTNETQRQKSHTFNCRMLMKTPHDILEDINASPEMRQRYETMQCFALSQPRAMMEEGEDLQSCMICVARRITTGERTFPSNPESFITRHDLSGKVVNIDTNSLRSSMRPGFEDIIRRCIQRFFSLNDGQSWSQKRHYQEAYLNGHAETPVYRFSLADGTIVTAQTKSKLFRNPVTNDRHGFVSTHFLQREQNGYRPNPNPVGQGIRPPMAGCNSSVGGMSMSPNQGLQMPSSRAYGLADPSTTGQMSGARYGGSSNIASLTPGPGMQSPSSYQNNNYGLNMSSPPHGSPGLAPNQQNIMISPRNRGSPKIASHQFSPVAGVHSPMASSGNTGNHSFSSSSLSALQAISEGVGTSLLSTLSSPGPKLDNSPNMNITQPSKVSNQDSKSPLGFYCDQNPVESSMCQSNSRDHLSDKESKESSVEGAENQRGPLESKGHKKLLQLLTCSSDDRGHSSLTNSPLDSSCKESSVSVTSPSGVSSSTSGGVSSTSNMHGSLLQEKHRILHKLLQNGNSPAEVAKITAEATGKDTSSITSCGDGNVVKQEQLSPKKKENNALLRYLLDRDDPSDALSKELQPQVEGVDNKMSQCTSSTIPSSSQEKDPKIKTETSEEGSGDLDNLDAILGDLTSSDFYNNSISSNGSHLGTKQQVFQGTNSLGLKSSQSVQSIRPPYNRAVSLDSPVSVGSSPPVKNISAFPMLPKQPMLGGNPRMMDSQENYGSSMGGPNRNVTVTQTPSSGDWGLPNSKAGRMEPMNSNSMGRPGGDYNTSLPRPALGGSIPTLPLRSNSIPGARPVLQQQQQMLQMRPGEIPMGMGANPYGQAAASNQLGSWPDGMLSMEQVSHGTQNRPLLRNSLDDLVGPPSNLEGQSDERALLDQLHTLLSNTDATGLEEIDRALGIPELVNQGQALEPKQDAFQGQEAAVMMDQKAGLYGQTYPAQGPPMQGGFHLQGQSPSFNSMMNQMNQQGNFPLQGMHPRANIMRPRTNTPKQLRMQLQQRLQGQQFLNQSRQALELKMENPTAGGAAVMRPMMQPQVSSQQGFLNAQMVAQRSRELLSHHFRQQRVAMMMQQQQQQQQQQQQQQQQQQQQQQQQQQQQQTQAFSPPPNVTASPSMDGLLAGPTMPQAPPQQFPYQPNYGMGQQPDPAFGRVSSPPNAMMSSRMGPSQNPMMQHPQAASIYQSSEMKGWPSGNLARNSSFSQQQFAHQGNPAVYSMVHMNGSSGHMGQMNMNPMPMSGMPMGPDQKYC
compound,measurement,setting,value
"C/C(=N\Nc1nc2cc(F)c(F)cc2n1C)c1ncccn1 [SI-10, (E)-5,6-difluoro-1-methyl-2-(((E)-1-(pyrimidin-2-yl)ethylidene)hydrazineylidene)-2,3-dihydro-1H-benzo[d]imidazole]",IC50,[1],> 1000 nM
same,toxicity in mouse primary hepatocytes,[1],did not observe any toxicity
same,IC50,[2],1 to 32 nM
same,stability in human plasma,[3],excellent stability
same,AUC(0-t),"[4]; iv, 1 mg/kg",0.29 µM·h
same,Cmax,[4],1140 nM
same,solubility,[5],22.8 µM
same,percentage of free drug,[6],6.6%
same,hERG inhibition,[7]; at 30 μM,did not show appreciable hERG inhibition
same,body weight,"[8]; 50 mg/kg or 100 mg/kg, once per day, 4 weeks",did not cause any loss of body weight
same,acute tolerability,[8]; oral administration up to 100 mg/kg (highest dose tested),did not cause appreciable stress
same,mouse survival,"[9]; 10 mg/kg i.p. once per day, 3.0 cm tumor diameter endpoint",significantly prolonged
same,cleaved caspase 3 positive tumor cells,"[9]; IHC at end of treatment, vehicle 2%",Approximately 10%
same,Ki67 positive cells in tumors,"[9]; IHC at end of treatment, vehicle more than 50% positive",significantly lower
same,decrease of ratio of tumor area to femur area,[10],over 50%
same,reduction in femur volume compared to vehicle,[10],> 55%
"C/C(=N\N=c1/[nH]c2cc(F)c(F)cc2n1C)c1ccc(F)cn1 [SI-12, (E)-5,6-difluoro-2-(((E)-1-(5-fluoropyridin-2-yl)ethylidene)hydrazineylidene)-1-methyl-2,3-dihydro-1H-benzo[d]imidazole]",IC50,[1],> 1000 nM
same,toxicity in mouse primary hepatocytes,[1],did not observe any toxicity
same,stability in human plasma,[3],excellent stability
same,AUC(0-t),"[4]; iv, 1 mg/kg",2.31 µM·h
same,half-life,"[4]; iv, 1 mg/kg",22 h
same,Cmax,[4],2740 nM
same,solubility,[5],3.8 µM
same,percentage of free drug,[6],2.2%
same,recruitment of SRC-3 and p300 in the ER complex,"[11]; at 0.15 μM, SRC-3 protein 0.13 μM",significantly decreased
same,fold reduction of potency in SRC-3 knock-down cells vs control cells,[12],approximately 5 fold
same,fold reduction of potency in SRC-3 knock-down cells vs control cells,[12]; listed as SI-12 (6c),4.7 ~5.8 fold
same,treatment time sufficient to achieve maximal cytotoxicity,[13],3 to 6 h
same,interactions with other targets of the panel,[14],minimal
same,hERG inhibition,[7]; at 10 μM,moderate hERG inhibition
same,formation and growth of organoids,[15],effectively suppressed
same,body weight,[16],did not cause any mice body weight change
same,decrease of ratio of tumor area to femur area,[10],over 50%
same,reduction in femur volume compared to vehicle,[10],> 55%
"6-((E)-1-(((E)-5,6-dichloro-1-methyl-1,3-dihydro-2H-benzo[d]imidazol-2-ylidene)hydrazineylidene)ethyl)nicotinamide [6g]",IC50,[17]; [19],2.7 nM
"6-((E)-1-(((E)-5,6-difluoro-1-methyl-1,3-dihydro-2H-benzo[d]imidazol-2-ylidene)hydrazineylidene)ethyl)-N-hydroxynicotinamide [6m]",IC50,[17]; [19],> 1000 nM
"C/C(=N\NC1Oc2ccccc2N1C)c1ccc(F)cn1 (stereo not drawn) [8a, (E)-2-(2-(1-(5-fluoropyridin-2-yl)ethylidene)hydrazineyl)-3-methyl-2,3-dihydrobenzo[d]oxazole]",IC50,"[17]; Homo sapiens, MCF7, 72 h",> 1000 nM
same,effect on the ER complex,[11]; at 1.5 μM,did not affect the ER complex
C/C(=N\Nc1nc2ccccc2n1C)c1ccccn1 [SI-2],plasma half-life,[18],1 h and ~ 1 h
1-(1-methyl-1H-benzo[d]imidazol-2-yl)-3-(pyridin-2-yl)-1H-pyrazol-5-ol [compound 12],IC50,[17]; [19],> 1000 nM
"(E)-2-(2-(1-(5-fluoropyridin-2-yl)ethylidene)hydrazineyl)-3-methyl-2,3-dihydrobenzo[d]thiazole [8b]",IC50,[17]; [19],> 1000 nM
"methyl 6-((E)-1-(((E)-5,6-dichloro-1-methyl-1,3-dihydro-2H-benzo[d]imidazol-2-ylidene)hydrazineylidene)ethyl)nicotinate [6f]",IC50,[17]; [19],2.9 nM
